Results as given in ChEMBL document CHEMBL1140098, “Dipeptide boronic acid inhibitors of dipeptidyl peptidase IV: determinants of potency and in vivo efficacy and safety” (J Med Chem, 2008).

Experiments:
[1] = target: Dipeptidyl peptidase 4 (Homo sapiens, UniProt P27487); experiment: Inhibition of human placental DPP4
[2] = system: Mus musculus; experiment: Reduction of glucose level in po dosed C57BL/6 mouse by oral glucose tolerance test; assay type: functional, organism-based
Outline: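 Male C57BL/6 mice, 7-8 per group, fasted 20 h, given vehicle or inhibitor by oral gavage at various doses. Oral glucose challenge (5 g/kg) 60 min later. Blood glucose read at 5 time points over 120 min.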

[3] = system: Rattus norvegicus; experiment: Inhibition of DPP4 in po dosed Sprague-Dawley rat plasma after 24 hrs; assay type: functional, organism-based
Outline: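 Sprague-Dawley rats, 4-6 per inhibitor, single oral gavage dose across a dose range. Plasma DPP-IV activity sampled 6 times over 24 h post-dose. Percent change derived by comparing each treated sample's plasma activity with its own predose activity.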

[4] = system: Rattus norvegicus; experiment: Inhibition of DPP4 in Sprague-Dawley rat plasma at 6 mg/kg, po after 4 hrs; details: read-out: INH
[5] = Toxicity in po dosed Sprague-Dawley rat assessed as maximum tolerated dose; assay type: organism-based; details: in vivo
Outline: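 Sprague-Dawley rats given escalating single doses; animals observed for adverse signs; lethargic or dead animals necropsied; maximum tolerated dose taken as the highest dose without adverse effects.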

[6] = system: Rattus norvegicus; experiment: Toxicity in po dosed Sprague-Dawley rat assessed as maximum tolerated dose relative to Val-boroPro; assay type: organism-based; details: in vivo
[7] = Therapeutic index, ratio of MTD to drug level causing maximal reduction of glucose AUC in po dosed Sprague-Dawley rat; details: in vivo

Chain of Dipeptidyl peptidase 4 (P27487 whole entry): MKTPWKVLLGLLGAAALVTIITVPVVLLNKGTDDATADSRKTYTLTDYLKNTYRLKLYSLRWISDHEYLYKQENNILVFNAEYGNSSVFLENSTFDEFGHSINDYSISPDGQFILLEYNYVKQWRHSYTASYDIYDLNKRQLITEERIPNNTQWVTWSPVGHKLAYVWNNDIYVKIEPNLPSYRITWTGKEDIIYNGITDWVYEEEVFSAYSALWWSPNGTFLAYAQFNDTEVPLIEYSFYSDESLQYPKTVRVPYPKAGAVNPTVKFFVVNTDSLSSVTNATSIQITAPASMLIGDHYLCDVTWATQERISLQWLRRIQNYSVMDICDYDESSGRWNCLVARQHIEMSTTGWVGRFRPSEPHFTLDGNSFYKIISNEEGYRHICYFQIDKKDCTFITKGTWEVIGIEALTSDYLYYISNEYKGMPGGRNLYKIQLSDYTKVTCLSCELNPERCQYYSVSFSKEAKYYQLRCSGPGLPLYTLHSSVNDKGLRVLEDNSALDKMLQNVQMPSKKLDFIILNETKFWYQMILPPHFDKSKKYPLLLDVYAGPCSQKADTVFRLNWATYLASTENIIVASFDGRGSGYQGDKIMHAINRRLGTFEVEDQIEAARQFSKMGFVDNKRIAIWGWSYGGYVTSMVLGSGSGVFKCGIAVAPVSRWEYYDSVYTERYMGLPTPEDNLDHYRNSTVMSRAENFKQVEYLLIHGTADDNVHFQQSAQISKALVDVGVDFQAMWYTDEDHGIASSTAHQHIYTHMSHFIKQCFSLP

SMILES | Ki [1] [nM] | Activity [2] | Activity [3] | inhibition in vivo at 6 mg/kg [4] [%] | MTD [5] [mg/kg] | Activity [6] | selectivity ratio [7]
N[C@@H](CCC(=O)O)C(=O)N1CCC[C@H]1B(O)O | 1.8 | – | – | – | – | – | –
CC(=O)N[C@H](C(=O)N1CCC[C@H]1B(O)O)C(C)C | 3300 | – | – | – | – | – | –
C[C@H](NC(=O)[C@@H](N)CCC(=O)O)B(O)O | – | Dose-dependent effect | Dose-dependent effect | 80 | > 500 | 20000 | –
CC(C)[C@H](N)C(=O)N1CCC[C@H]1B(O)O [TALABOSTAT] | – | Dose-dependent effect | Dose-dependent effect | – | – | 1 | –
CC[C@@H](C)[C@H](N)C(=O)N1CCSC1 | – | – | – | – | < 300 | < 12000 | < 15
C[C@H](N)C(=O)N1CCC[C@H]1B(O)O | – | Dose-dependent effect | Dose-dependent effect | – | – | 200 | –
NCC(=O)N1CCC[C@H]1B(O)O | 0.4 | – | – | – | – | – | –
CC[C@H](C)[C@H](N)C(=O)N1CCSC1 | – | – | – | – | > 700 | > 28000 | > 35
